From PMC3263504 (Cell Death and Differentiation, 2011) come the findings set out here.

No end group written: not given here. *: point of attachment. Biotin = O=C1N[C@H]2[C@H](CS[C@H]2CCCCC(=O)*)N1

For experiment [1], the system named is GST-Dom3. Nature of the experiment: GST pull-down of full-length 3xFLAG-Bcl-2 proteins from COS-1 lysates. It counts as binding, mouse. The following applies: lysates of transfected COS-1 cells, result in words. In outline: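 Lysates (200 μg) of COS-1 cells transiently transfected with 3xFLAG-Bcl-2, K/D mutant or empty vector, incubated with purified GST-Dom3 (IP3R1 a.a. 923–1581, E. coli BL21(DE3)-expressed, PBS-dialyzed). Beads washed four times in 150 mM NaCl buffer without BSA, eluted in LDS 3 min at 95°C. Anti-FLAG western blot; bands quantified, normalized to GST binding; at least five independent experiments.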

Experiment [2] deals with C6 glioma cells. Put plainly: PAC-1-induced apoptosis in C6 glioma cells. It counts as cell-based, rat. To be noted: PAC-1 150 μM, 6 h. In outline: (§1)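 C6 glioma monolayers in situ electroporated (100 V peak-to-peak, 500 µm electrode gap, low-conductivity sorbitol buffer) with 100 μM DTR and 20 μM peptide. Trigger applied in medium for 6 h: STS 2 μM or PAC-1 150 µM. Apoptosis stained with FITC-VAD-FMK (10 μM, 40 min, 37°C), PFA-fixed, DAPI. Five images inside and five outside the electroporated area; AI inside relative to outside, then vs vehicle (100%).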

Experiment [3] concerns GST. Nature of the experiment: SPR, parental GST. It counts as binding. To be noted: GST up to 40 μM, result in words. Put shortly:
(§2)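 SPR at 25°C. Biotinylated BH4 peptides (200 ng, 58.2 pmol, >80% pure) immobilized on a streptavidin chip in PBS/0.005% P20, pH 7.0. Analyte was GST-Dom3 or parental GST in PBS, 30 μl/min, several concentrations in random order; response in RU. Scrambled-peptide reference cell subtracted. Regeneration with 25 mM NaOH/0.002% SDS. At least three independent chips.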
Background: Surface plasmon resonance follows binding to a sensor surface in real time, without labels.

Experiment [4] has as its target GST-Dom3 IP3R1 (Mus musculus, UniProt P11881). Nature of the experiment: SPR, GST-Dom3 of IP3R1 on immobilized biotinylated BH4 peptides. It counts as binding. The following applies: association phase, corrected for scrambled peptide, result in words. Put shortly: as §2
The subject of experiment [5] is IP3R. Nature of the experiment: Unidirectional 45Ca2+-flux assay in saponin-permeabilized MEF cells. It counts as cell-based, mouse. To be noted: for effect of alanine mutation on the inhibitory action of BH4-Bcl-2 on IICR: 60 μM mutant peptide, result in words; for effect on IICR (dose-response): 3 μM IP3, result in words. In outline: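 MEF cells at 30°C permeabilized 10 min with 20 µg/ml saponin (imidazole-KCl, pH 6.8, 1 mM ATP, 1 mM EGTA). Stores loaded 45 min with 150 nM free 45Ca2+, 5 mM ATP, 10 mM NaN3. Efflux medium contained 1 mM EGTA and 4 μM thapsigargin, changed every 2 min. Peptides (alanine mutants 60 μM) added 4 min before IP3 (3 μM, 2 min, after 10 min efflux). Residual Ca2+ released with 2% SDS; read-out fractional loss (%/2 min).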

Experiment [6] relates to C6 glioma cells. Nature of the experiment: Staurosporine-induced apoptosis in C6 glioma cells. It counts as cell-based, rat. To be noted: 6 h, result in words. Put shortly: as §1
The target in experiment [7] is GST-Dom3 (a.a. 923–1581 of IP3R1) (mouse, UniProt P11881 923-1581). Put plainly: SPR.
The target in experiment [8] is GST-Dom3 IP3R2 (a.a. 913–1562) (mouse, UniProt Q9Z329 913-1562). Nature of the experiment: SPR.
In experiment [9] the target is GST-Dom3 IP3R3 (a.a. 910–1427) (rat, UniProt Q63269 910-1427). Nature of the experiment: SPR.
Sequence of GST-Dom3 IP3R3 (a.a. 910–1427) (Q63269 910-1427): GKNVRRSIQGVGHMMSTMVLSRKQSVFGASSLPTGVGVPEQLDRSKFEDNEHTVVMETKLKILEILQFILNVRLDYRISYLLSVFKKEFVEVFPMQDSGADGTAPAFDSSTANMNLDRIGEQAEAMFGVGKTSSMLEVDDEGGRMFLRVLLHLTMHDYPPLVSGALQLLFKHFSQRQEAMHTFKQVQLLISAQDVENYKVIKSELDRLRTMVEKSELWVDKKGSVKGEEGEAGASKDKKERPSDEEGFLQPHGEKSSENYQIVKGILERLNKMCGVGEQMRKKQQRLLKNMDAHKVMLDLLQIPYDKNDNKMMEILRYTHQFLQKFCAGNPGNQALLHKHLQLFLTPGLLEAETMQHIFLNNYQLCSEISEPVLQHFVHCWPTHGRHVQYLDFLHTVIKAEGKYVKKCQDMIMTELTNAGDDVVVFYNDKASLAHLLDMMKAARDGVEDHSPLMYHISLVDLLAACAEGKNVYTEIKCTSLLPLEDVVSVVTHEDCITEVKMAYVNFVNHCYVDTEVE

Sequence of GST-Dom3 IP3R1 (P11881 923-1581): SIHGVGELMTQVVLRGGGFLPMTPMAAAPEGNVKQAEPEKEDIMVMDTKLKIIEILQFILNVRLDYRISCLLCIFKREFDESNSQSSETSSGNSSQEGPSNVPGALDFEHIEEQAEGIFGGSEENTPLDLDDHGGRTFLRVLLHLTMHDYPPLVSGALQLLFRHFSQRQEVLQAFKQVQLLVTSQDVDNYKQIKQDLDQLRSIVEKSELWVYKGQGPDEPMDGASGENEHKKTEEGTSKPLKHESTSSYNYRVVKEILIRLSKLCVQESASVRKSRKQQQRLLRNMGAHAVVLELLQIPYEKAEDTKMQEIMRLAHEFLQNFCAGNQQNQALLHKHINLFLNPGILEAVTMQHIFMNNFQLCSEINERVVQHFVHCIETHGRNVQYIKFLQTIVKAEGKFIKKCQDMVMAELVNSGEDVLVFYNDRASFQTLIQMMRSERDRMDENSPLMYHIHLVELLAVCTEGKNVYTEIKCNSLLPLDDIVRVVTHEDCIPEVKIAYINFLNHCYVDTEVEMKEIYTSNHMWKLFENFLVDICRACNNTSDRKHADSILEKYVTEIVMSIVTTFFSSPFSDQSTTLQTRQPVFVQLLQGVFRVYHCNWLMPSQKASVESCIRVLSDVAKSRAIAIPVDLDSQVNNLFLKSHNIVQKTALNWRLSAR
Sequence of GST-Dom3 (a.a. 923–1581 of IP3R1) (P11881 923-1581): as above
Sequence of GST-Dom3 IP3R2 (a.a. 913–1562) (Q9Z329 913-1562): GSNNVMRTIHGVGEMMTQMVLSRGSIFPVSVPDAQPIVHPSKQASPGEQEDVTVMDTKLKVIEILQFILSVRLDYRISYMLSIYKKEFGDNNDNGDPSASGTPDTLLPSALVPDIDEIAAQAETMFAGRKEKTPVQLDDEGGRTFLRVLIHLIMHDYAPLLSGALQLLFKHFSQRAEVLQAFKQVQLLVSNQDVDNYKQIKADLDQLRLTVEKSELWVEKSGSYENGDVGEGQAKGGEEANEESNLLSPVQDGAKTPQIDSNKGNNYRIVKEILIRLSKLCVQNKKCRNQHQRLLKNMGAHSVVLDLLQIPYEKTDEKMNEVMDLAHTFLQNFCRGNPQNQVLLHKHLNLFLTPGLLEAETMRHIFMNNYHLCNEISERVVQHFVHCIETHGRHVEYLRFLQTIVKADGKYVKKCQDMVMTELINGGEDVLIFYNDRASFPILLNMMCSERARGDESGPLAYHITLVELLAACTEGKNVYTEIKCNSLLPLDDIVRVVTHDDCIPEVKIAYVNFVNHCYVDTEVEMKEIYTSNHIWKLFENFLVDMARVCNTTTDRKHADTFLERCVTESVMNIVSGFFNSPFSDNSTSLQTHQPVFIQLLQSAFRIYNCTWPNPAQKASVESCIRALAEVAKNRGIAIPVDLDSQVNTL

In the case of “3xFLAG-Bcl-2 K/D: full-length 3xFLAG-Bcl-2 with Lys17 mutated into Asp, expressed in COS-1 cells”, in experiment [1], the “binding to GST-Dom3 compared with wild-type 3xFLAG-Bcl-2” value is “severely compromised”. For `C=CCc1cccc(/C=N/NC(=O)CN2CCN(Cc3ccccc3)CC2)c1O` [PAC-1], the “apoptosis, share of the cell population” value in experiment [2] is recorded as about 15%. For the molecule “Biotin-MSQSNRELVVDFLSYKLSQKGYSW [biotin-BH4-Bcl-Xl]”, in experiment [3], the “binding of GST (control)” value is given as “bound to neither”. In the case of “Biotin-MSQSNRELVVKFLSYKLSQKGYSW [biotin-BH4-Bcl-Xl D/K]”, the “specific binding of GST-Dom3 (resonance units)” value in [4] is reported as “able to bind GST-Dom3”. The same measure, in the same setting: with “Biotin-RTGYANAEIVMKYIAEKLSAAGKEW [biotin-BH4-Bcl-2BIND, reference compound]” the entry was “did not specifically bind”.

On to H20A (RTGYDNREIVMKYIAYKLSQRGYEW), for which, in experiment [5], the “effect of alanine mutation on the inhibitory action of BH4-Bcl-2 on IICR” value is “largest effect on the inhibitory action”. On the same count and under the same terms, with K17A (RTGYDNREIVMAYIHYKLSQRGYEW) the entry was “largest effect on the inhibitory action”.

With NVYTEIKCNSLLPLDDIVRV [IDP], the “effect of IDP on BH4-Bcl-2-mediated protection against STS” value in experiment [6] (IDP co-loaded with BH4-Bcl-2, STS 2 μM) is “completely suppressed”. Moreover, in experiment [6] (IDP co-loaded with BH4-Bcl-Xl, STS 2 μM), the “effect of IDP on the protection by BH4-Bcl-Xl against STS” value is “independent of IDP”. Take R26A (RTGYDNREIVMKYIHYKLSQAGYEW): the “effect of alanine mutation on the inhibitory action of BH4-Bcl-2 on IICR” value in experiment [5] is “largest effect on the inhibitory action”. Turning to “RTGYANAEIVMKYIAEKLSAAGKEW [BH4-Bcl-2BIND, reference compound]”, the “effect on IICR (dose-response)” value in experiment [5] is “did not inhibit IICR”. On the same count and under the same terms, next, “RTGYDNREIVMKYIHYKLSQRGYEW [BH4-Bcl-2 K/D]”: “largely ineffective”. On the same count and under the same terms, with “WYEKQRSLHGIMYYVIEDRNTKGYR [BH4-Bcl-2SCR, reference compound]” the entry was “did not inhibit IICR”. With Y21A (RTGYDNREIVMKYIHAKLSQRGYEW), in [5], the “effect of alanine mutation on the inhibitory action of BH4-Bcl-2 on IICR” value was “largest effect on the inhibitory action”.

For Biotin-MSQSNRELVVKFLSYKLSQKGYSW [Biotin-BH4-Bcl-Xl D/K], the binding result in experiment [7] was “binds”. As for Biotin-RTGYDNREIVMKYIHYKLSQRGYEW [Biotin-BH4-Bcl-2], the binding result in experiment [8] and in [9] was “binds” in each case.
